Measured values: ChEMBL document CHEMBL3861968, “Neuroactive and Anti-inflammatory Frankincense Cembranes: A Structure-Activity Study” (J Nat Prod, 2016)
pEC50, pIC50: −log10 of the molar value.

How the values were obtained:
Type in all cases: cell-based
[1] = Inhibition of TNFalpha-induced NFkappaB activation in mouse NIH-3T3 cells expressing NFkappaB (unknown origin) preincubated for 15 mins followed by TNFalpha addition measured after 6 hrs by luciferase reporter gene assay; conditions: NIH3T3
[2] = target: T1, Heat sensitive channel TRPV3 (Rattus norvegicus, UniProt Q4QYD9); assay: Antagonist activity at rat TRPV3 overexpressed in HEK293 cells assessed as inhibition of thymol-induced increase in intracellular Ca2+ levels preincubated for 5 mins prior to thymol-stimulation by Fluo-4AM dye-based spectrofluorometry
T1 sequence (Q4QYD9 whole entry): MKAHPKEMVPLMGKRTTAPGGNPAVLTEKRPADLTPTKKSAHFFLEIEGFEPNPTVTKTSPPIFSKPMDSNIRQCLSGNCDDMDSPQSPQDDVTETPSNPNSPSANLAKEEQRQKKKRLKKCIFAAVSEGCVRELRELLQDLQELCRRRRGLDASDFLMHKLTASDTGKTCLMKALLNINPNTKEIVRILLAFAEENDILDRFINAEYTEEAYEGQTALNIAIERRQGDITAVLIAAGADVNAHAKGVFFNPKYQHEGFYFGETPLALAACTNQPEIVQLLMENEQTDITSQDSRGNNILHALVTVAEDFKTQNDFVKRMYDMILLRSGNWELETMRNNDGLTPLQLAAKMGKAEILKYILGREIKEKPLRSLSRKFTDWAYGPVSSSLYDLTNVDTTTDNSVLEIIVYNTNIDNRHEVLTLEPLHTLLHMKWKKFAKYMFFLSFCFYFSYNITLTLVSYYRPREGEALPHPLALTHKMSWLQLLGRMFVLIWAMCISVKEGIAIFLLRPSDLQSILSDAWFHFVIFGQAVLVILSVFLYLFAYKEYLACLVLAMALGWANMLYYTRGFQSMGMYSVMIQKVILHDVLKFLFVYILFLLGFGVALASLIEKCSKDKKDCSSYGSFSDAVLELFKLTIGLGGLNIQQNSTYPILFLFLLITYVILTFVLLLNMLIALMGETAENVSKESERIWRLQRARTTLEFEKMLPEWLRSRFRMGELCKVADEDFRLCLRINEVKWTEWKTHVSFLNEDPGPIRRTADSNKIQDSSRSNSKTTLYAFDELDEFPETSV
Procedure, shortened: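 Compounds added 5 min before thymol (100 μM). Thymol-alone response taken as 100%. IC50 of inhibition of the [Ca2+]i rise taken from sigmoidal variable-slope fit. At least triplicate. ANOVA with Bonferroni.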

[3] = target: T2, Heat sensitive channel TRPV3 (Rattus norvegicus) (UniProt Q4QYD9); assay: Activation of rat TRPV3 overexpressed in HEK293 cells assessed as increase in 2-aminoethoxydiphenyl borate-induced intracellular calcium concentration by Fluo-4AM dye-based spectrofluorometry relative to ionomycin
T2 sequence (whole entry): T1 sequence (Q4QYD9 whole entry)
Procedure, shortened: (§1)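 Stable rat TRPV3 HEK293 cells in MEM with 10% FBS, 37 °C, 5% CO2. Pre-sensitized with 2-APB (100 μM). Loaded 1 h at room temperature with Fluo-4 AM (4 μM), washed, held in Tyrode's buffer pH 7.4 in a stirred cuvette. Untransfected HEK293 baseline subtracted. EC50 taken from sigmoidal variable-slope fit. Efficacy expressed relative to 4 μM ionomycin. At least triplicate.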

[4] = target: T1, Heat sensitive channel TRPV3; assay: Activation of rat TRPV3 overexpressed in HEK293 cells assessed as increase in 2-aminoethoxydiphenyl borate-induced intracellular calcium concentration by Fluo-4AM dye-based spectrofluorometry; procedure, shortened: as §1
[5] = target: T3, Transient receptor potential cation channel subfamily V member 3 (Mus musculus, UniProt Q8K424); assay: Agonist activity at mouse YFP-tagged TRPV3 expressed in HEK293 cells assessed as increase in calcium influx by Fluo-2-AM dye based microscopic analysis
T3 sequence (Q8K424 whole entry): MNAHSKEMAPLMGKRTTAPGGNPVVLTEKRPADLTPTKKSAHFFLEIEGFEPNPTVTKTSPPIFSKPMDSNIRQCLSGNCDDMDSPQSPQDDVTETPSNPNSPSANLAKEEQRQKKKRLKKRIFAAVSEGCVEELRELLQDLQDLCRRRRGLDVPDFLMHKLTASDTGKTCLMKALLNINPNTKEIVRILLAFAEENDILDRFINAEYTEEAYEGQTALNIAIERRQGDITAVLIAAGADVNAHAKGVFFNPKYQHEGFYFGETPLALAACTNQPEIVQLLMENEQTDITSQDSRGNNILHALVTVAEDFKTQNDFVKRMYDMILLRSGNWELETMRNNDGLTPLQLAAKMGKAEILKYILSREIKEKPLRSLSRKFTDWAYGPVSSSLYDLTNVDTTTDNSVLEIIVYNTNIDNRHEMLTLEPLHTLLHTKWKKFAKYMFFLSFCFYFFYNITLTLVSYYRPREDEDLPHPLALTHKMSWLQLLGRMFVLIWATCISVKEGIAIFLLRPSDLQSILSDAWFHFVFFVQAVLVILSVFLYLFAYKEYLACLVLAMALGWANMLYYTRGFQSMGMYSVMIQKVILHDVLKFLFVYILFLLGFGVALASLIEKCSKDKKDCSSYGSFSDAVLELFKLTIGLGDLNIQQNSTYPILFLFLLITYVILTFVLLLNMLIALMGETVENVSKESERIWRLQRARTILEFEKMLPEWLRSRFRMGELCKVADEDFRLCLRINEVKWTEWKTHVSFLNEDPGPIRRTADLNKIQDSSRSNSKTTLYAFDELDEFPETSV

Compound | pIC50 [1] | pIC50 [2] | Emax [3] [%] | pEC50 [4] | pEC50 [5]
CC1=C2CC/C(C)=C/CC[C@]3(C)O[C@@H]3CC/C(C)=C/[C@@H]2OC1 | < 4.30 |  |  |  | 
C/C1=C\C[C@]2(C(C)C)CC[C@@](C)(O2)C(=O)CC/C(C)=C/CC1 | < 4.30 |  |  |  | 
C/C1=C\CC[C@]2(C)O[C@@H]2C[C@]2(C(C)C)CC[C@@](C)(O2)[C@@H](O)CC1 | < 4.30 | < 4.00 | 27.2 | 4.60 | 
Cc1ccc(C(C)C)c(O)c1 [THYMOL] |  |  | 49.4 | 4.54 | 
C/C1=C\C[C@]2(C(C)C)CC[C@@](C)(O2)[C@@H](O)CC/C(C)=C/CC1 [INCENSOLE] | < 4.30 | 5.68 | 65.1 | 5.68 | 
CCCCCCCCC(=O)O[C@H]1CC/C(C)=C/CC/C(C)=C/C[C@]2(C(C)C)CC[C@@]1(C)O2 | 4.45 |  |  |  | 
C/C1=C\CC/C(C)=C/C[C@](O)(C(C)C)CC/C(C)=C/CC1 | < 4.30 | 6.82 | 62.4 | 6.77 | 
CC1=C2CC/C(C)=C/CC[C@]3(C)O[C@@H]3CC/C(C)=C/[C@@H]2OC1=O | < 4.30 | < 4.00 | 21.3 | 4.52 | 
C/C1=C\C[C@]2(C(C)C)CC[C@@](C)(O2)[C@@H](OC(=O)c2ccccc2)CC/C(C)=C/CC1 | < 4.30 |  |  |  | 
CC(=O)O[C@H]1CC/C(C)=C/CC[C@]2(C)O[C@@H]2C[C@]2(C(C)C)CC[C@@]1(C)O2 | < 4.30 | 4.88 | 57.7 | 5.06 | 
C/C1=C\C[C@]2(C(C)C)CC[C@@](C)(O2)[C@H](O)CC/C(C)=C/CC1 | < 4.30 | 4.91 | 38 | 5.14 | 
CC(=O)O[C@H]1CC[C@@]2(C)O[C@H]2CC/C(C)=C/C[C@]2(C(C)C)CC[C@@]1(C)O2 | < 4.30 | 4.68 | 31.6 | 5.07 | 
NC(=O)c1sc(-c2ccsc2)cc1N | 5.10 |  |  |  | 
C/C1=C\C[C@]2(C(C)C)CC[C@@](C)(O2)[C@@H](OC(=O)Cc2ccccc2)CC/C(C)=C/CC1 | 4.65 | 4.66 | 25.6 | 5.92 | 
CC(=O)O[C@H]1CC/C(C)=C/CC/C(C)=C/C[C@]2(C(C)C)CC[C@@]1(C)O2 | < 4.30 | 5.66 | 43.4 | 5.85 | 4.80
C/C1=C\C[C@]2(C(C)C)CC[C@@](C)(O2)[C@@H](OC(=O)/C=C/c2ccccc2)CC/C(C)=C/CC1 | < 4.30 |  |  |  | 
